Measured values: paper PMC5621377 (Clinical cancer research : an official journal of the …, 2016)

Legend:
[1] = ref unpublished data; cited from earlier work
[2] = system: Rb+ advanced solid tumors or lymphomas; assay: Clinical activity, radiographic response; type: in vivo, human
In short: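 Oral test compound given daily on a 3-weeks-on/1-week-off schedule (50–1,200 mg/day) or a continuous 28-day schedule (600 mg/day). Response was assessed by CT or MRI per RECIST 1.0 for solid tumors or IWG criteria for lymphomas. Scans were done at the end of every second cycle for six cycles, then every third cycle, and at end of treatment. Patients receiving at least one dose were included; analyses were descriptive.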

[3] = system: Ki67 and phosphorylated Rb [pRb]; assay: Pharmacodynamic biomarkers by immunohistochemistry in skin and tumor biopsies; type: in vivo, human
Jeko-1 MCL xenograft = details: doses comparable to those achievable in humans; cited from earlier work
[4] = system: patients with Rb+ advanced solid tumors or lymphomas; assay: Phase I dose escalation: DLT and MTD/RDE determination; type: in vivo
neuroblastoma cell lines = details: in vitro, dose-dependent; cited from earlier work

CN(C)C(=O)c1cc2cnc(Nc3ccc(N4CCNCC4)cn3)nc2n1C1CCCC1 [ribociclib]
nonclinical toxicity finding, bone marrow [1]: hypocellularity
nonclinical toxicity finding, cardiac [1]: prolongation of the average QTc
nonclinical toxicity finding, lymphoid system [1]: lymphoid depletion
nonclinical toxicity finding, testes [1]: atrophy
patients with best response of stable disease ([2]; 132 patients): 43
stable disease as best overall response by RECIST, patients ([2]; 132 patients): 41
stable disease as best overall response per IWG, patients ([2]; 132 patients): two
partial response rate ([2]; 132 patients, RECIST): 2.3%
stable disease as best overall response, rate ([2]; RECIST plus IWG, 132 patients): 32.6%
time on therapy ([2]; one patient with teratoma, 400 mg/day 3-weeks-on/1-week-off): 100 weeks
time on therapy ([2]; patient with liposarcoma, 600 mg/day continuous, past cut-off date): 102 weeks
post-treatment changes in pRb in tumor samples ([3]; 16 paired tumor biopsies): not significant or consistent
change of Ki67 in tumor biopsies ([3]; 19 paired tumor biopsies, baseline to Day 15 of Cycle 1 or 2): reductions of Ki67 from baseline were observed at higher ribociclib doses
change of pRb in skin samples ([3]; 46 paired skin biopsies): Mean decreases of pRb in skin samples were observed at all dose levels
change of Ki67 in skin biopsies ([3]; 48 paired skin biopsies, baseline to Day 15 of Cycle 2): post-treatment reductions of Ki67 were observed across all dose levels
tumor response in xenograft (Jeko-1 MCL xenograft): complete regressions
maximum tolerated dose (MTD) ([4]; 3-weeks-on/1-week-off schedule): 900 mg/day
recommended dose for expansion (RDE) ([4]; human, in vivo, 28 days): 600 mg/day
number of dose-limiting toxicities during Cycle 1 ([4]; in vivo): Nine
concentration with marked accumulation of cells in G0/G1 phase (neuroblastoma cell lines): above 100 nmol/L
